We go through nine molecules from ChEMBL document CHEMBL2157952, “Chemotherapy of leishmaniasis. Part IX: synthesis and bioevaluation of aryl substituted ketene dithioacetals as antileishmanial agents” (Bioorg Med Chem Lett, 2012).

pIC50: −log10 of the molar value. The source made the active and inactive calls. The calls are words filed in the database; no cut-off is given here. Where only a bound is given, the exact number is not on record here.

The subject of series [1] is Leishmania donovani. As to the kind of experiment: Antileishmanial activity against Leishmania donovani amastigotes infected in mouse J774A.1 cells after 72 hrs by luciferase reporter gene based luminometric analysis. Conditions: J774.A1, 72 h. The format is functional, organism-based. The essentials: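 J-774A.1 macrophages seeded at 4 × 10⁴/well in RPMI-1640 + 10% FCS, 37 °C, CO₂. After 24 h, infected with stationary-phase luciferase-expressing promastigotes (4 × 10⁵/well). Medium replaced with compound, seven-point twofold dilutions from 40 µM, for 72 h. Steady Glo added, luminescence read as RLU. IC50 by nonlinear regression with four-parameter Hill fit.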

The subject of series [2] is Leishmania donovani. As to the kind of experiment: Antileishmanial activity against Leishmania donovani MHOM/IN/80/Dd8 amastigotes infected in golden hamster assessed as inhibition of parasite multiplication at 50 mg/kg, ip for 5 days measured on day 7 by Giemsa staining. The format is functional. Conditions: for inhibition in vivo at 50 mg/kg: MHOM/IN/80/Dd8, ip, route intraperitoneal. The essentials: (§1)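 Golden hamsters (inbred, either sex, 40–45 g) infected intracardially with 1 × 10⁷ amastigotes each; infection establishes in 15–20 days. Animals randomized by biopsy parasite burden, 5–6 per sample. Dosing began 2 days after biopsy, five consecutive days. Post-treatment biopsy on day 7 after last dose, amastigotes counted by Giemsa staining. PI = 100 − [ANAT × 100/(INAT × TIUC)] versus untreated controls.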

The nature of series [3]: Cytotoxicity against human KB cells assessed as cell viability after 72 hrs by MTT assay. It is filed as cell-based. The essentials:
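Exponentially growing KB cells at 1 × 10⁵/well exposed 72 h at 37 °C in humidified CO₂/air to seven-point threefold dilutions from 400 µM; DMSO vehicle wells as control. MTT (5 mg/ml) added 2 h at 37 °C, supernatant removed, DMSO added, absorbance at 544 nm. CC50 is the concentration giving 50% viability reduction versus medium-only cells.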

The nature of series [4]: Selectivity index, ratio of CC50 for human KB cells to IC50 for Leishmania donovani amastigotes infected in mouse J774A.1 cells. It is filed as functional. Summed up: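 SI = CC50 (KB cells, MTT, 72 h) divided by IC50 against intracellular amastigotes in J-774A.1 macrophages (luciferase read-out, 72 h).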
For series [5], the system named is Leishmania donovani. As to the kind of experiment: Antileishmanial activity against Leishmania donovani MHOM/IN/80/Dd8 amastigotes infected in golden hamster assessed as inhibition of parasite multiplication at 30 mg/kg, po for 5 days measured on day 7 by Giemsa staining. The format is functional. Summed up:
as §1

Take `CSC(=CC(=O)/C=C/c1ccc(-n2ccnc2)cc1)SC`: the pIC50 in the series on Leishmania donovani [1] was less than 4.40. For the same molecule, the inhibition entry with Leishmania donovani [2] was “inactive”.

For the molecule `CSC(=CC(=O)/C=C/c1ccc(-n2cnnc2)cc1)SC`, the pIC50 with Leishmania donovani [1] was less than 4.70. Also, the inhibition entry with Leishmania donovani [2] was “inactive”.

On to `CSC(=CC(=O)/C=C/c1ccc(Cl)cc1)SC`, for which, in the series with Leishmania donovani [1], the pIC50 was less than 4.70. Moreover, the inhibition result in the series on Leishmania donovani [2] is “inactive”.

The molecule `COc1cc(/C=C/C(=O)C=C(SC)SC)ccc1OCc1ccccc1` showed a pIC50 in the series with Leishmania donovani [1] of 5.45. For the same molecule, the cytotoxic concentration (CC50) at 72 h in series [3] was 204 µM. Also, in series [4], the “Ratio CC50/IC50” value was found to be 57.26. In the series with Leishmania donovani [2], the inhibition in vivo at 50 mg/kg was 78%.

Take `CSC(=CC(=O)/C=C/c1ccccc1Cl)SC`: the pIC50 with Leishmania donovani [1] is less than 4.40. Also, in the series with Leishmania donovani [2], the inhibition result is “inactive”.

With `CSC(=CC(=O)/C=C/c1cccc([N+](=O)[O-])c1)SC`, in the series on Leishmania donovani [1], the pIC50 is 5.29. Besides, the CC50 at 72 h in series [3] amounted to 9.83 µM. In series [4], the “Ratio CC50/IC50” value was 1.92. Moreover, the inhibition in vivo at 50 mg/kg with Leishmania donovani [2] was 82.8%.

Molecule `CSC(=CC(=O)/C=C/c1ccc([N+](=O)[O-])cc1)SC` gave a pIC50 in the series with Leishmania donovani [1] of less than 4.40. In the series with Leishmania donovani [2], the inhibition result was “inactive”.

`CSC(=CC(=O)/C=C/c1ccc(F)cc1)SC`: the negative logarithm of the IC50 (pIC50) with Leishmania donovani [1] is less than 4.40. Also, the inhibition result in the series with Leishmania donovani [2] was “inactive”.

The molecule `CCCCCCCCCCCCCCCCOP(=O)([O-])OCC[N+](C)(C)C` [MILTEFOSINE] had a pIC50 in the series on Leishmania donovani [1] of 4.90. Also, in series [3], the CC50 at 72 h was determined as 3.23 µM. The “Ratio CC50/IC50” value in series [4] turned out to be 0.26. The inhibition in vivo at 30 mg/kg in the series with Leishmania donovani [5] came out at 95.3%.
